In ChEMBL document CHEMBL1122302, “2-Benzazepines. 2. Thiazolo[5,4-d][2]benzazepines” (J Med Chem, 1983) one finds IC50 and ED50 data, which are given here for seven compounds.

SMILES strings stand for the structures. pIC50: −log10 of the molar value.

The target of test [1] is GABA-A receptor; anion channel. The experiment in a line: In vitro displacement of [3H]diazepam from GABA-A benzodiazepine receptor. Format: protein-complex assay. Background: Loss of bound radioactivity is the signal in a displacement assay; it reports binding, not function.
The nature of test [2]: Prevention of metrazole induced convulsions in the antimetrazole test. It counts as functional. To be noted: Mus musculus. Summed up:
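Test compound given as a suspension in 5% acacia to three male CF-1 animals per dose level; metrazole 70 mg/kg iv 1 h later.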

The pIC50 is −log10 of the IC50, conventionally taken in molar units. Low readings indicate a high IC50, high ones a low IC50. Usually ED50 stands for the midpoint of the dose-response relation. Low values mean an effect at a small dose, high ones a need for a large dose. Compound `Nc1nc2c(s1)CN=C(c1ccccc1Cl)c1cc(Cl)ccc1-2` gave a negative logarithm of the IC50 (pIC50) in test [1] of 8.80. Moreover, in test [2], the 50% effect level (ED50) was put at a dose of 9.3 mg/kg.
Compound `CN1C(=O)CN=C(c2ccccc2)c2cc(Cl)ccc21` [DIAZEPAM] gave a 50% effective dose (ED50) in test [2] of 1 mg/kg.
`Cc1nc2c(s1)CN=C(c1ccccc1F)c1cc(Cl)ccc1-2` gave a pIC50 in test [1] of 8.11. Also, the ED50 in test [2] amounted to 30 mg/kg.
With `Nc1nc2c(s1)CN=C(c1ccccc1)c1cc(Cl)ccc1-2`, the negative logarithm of the IC50 (pIC50) in test [1] was 7.98. This compound also showed an ED50 in test [2] of 7.4 mg/kg.
In test [1], `Cc1nc2c(s1)CN=C(c1ccccc1Cl)c1cc(Cl)ccc1-2` showed a negative-log IC50 (pIC50) of 8.39. This compound showed an ED50 in test [2] of 50 mg/kg.
The compound `Cc1nc2c(s1)CN=C(c1ccccc1)c1cc(Cl)ccc1-2` had a pIC50 in test [1] of 7.49. In test [2], this compound had a median effective dose (ED50) of 63 mg/kg.
The like results for `Nc1nc2c(s1)CN=C(c1ccccc1F)c1cc(Cl)ccc1-2` were, in that order, 8.55 and 7.7 mg/kg.
